The list is not random: actives were taken first. Their share in the collection is about 1.5%.
RanGTP-Imp inh: inhibitors of RanGTP-importin-beta interaction, primary screen, biochemical, FRET, CFP-Ran, YFP-importin-beta, homogeneous | inhibition, % (test concentration not listed) | cell-free CFP-Ran/YFP-importin-beta FRET ratio | actives 1.1% (n = 300,000) | AID 2216;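 active = more than half of the replicate wells show a fall in the fluorescence ratio signal beyond about 16%, limit read from the data, passing the limit was not always enough; inconclusive = exactly half of the replicate wells pass the set limit; inactive = fewer than half of replicates pass the limit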;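 also: 0% = DMSO wells and 100% = Ran loaded with GDP instead of GTP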
Hck Nef HTS: inhibitors of human Hck kinase activated by Nef; inhibition, % at 20 µM; actives 0.68% (n = 220,000); AID 463187; P08631; Recombinant Hck-YEEI plus Nef, Z-Lyte FRET kinase assay;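 active = Hck-Nef kinase inhibition above about 50%, limit read from the data; inactive = inhibition below that limit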;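 also: 0% = DMSO with Hck plus Nef and 100% = Hck alone without Nef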
Target sequence (P08631 whole entry, looked up): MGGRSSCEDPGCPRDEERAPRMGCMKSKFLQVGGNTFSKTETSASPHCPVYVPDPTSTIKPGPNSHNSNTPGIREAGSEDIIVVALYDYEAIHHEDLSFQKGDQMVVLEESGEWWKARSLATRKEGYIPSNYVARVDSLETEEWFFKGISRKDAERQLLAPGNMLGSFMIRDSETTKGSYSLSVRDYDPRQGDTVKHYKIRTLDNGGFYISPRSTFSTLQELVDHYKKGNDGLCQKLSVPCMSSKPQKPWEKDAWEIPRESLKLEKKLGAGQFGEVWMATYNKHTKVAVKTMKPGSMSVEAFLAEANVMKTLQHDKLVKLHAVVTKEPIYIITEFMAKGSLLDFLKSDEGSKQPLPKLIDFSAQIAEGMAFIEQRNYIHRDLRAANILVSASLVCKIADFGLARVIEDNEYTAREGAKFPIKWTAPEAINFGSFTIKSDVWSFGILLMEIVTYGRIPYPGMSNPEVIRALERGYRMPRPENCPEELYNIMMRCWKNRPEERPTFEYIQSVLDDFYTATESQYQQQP
Runt-CBFb FRET: inhibitors of human RUNX1 Runt domain binding to CBFb. Q01196+Q13951. Cerulean-Runt/Venus-CBFb FRET ratio 530/480, 1 h. inhibition, % at 20 µM. actives 0.46% (n = 220,000). AID 1496;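 active = inhibition over about 50% at 20 µM in the single-dose screen, limit read from the data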;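 also: 0% = DMSO wells and 100% = excess unlabeled CBFb competitor control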
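System: Cerulean-labeled Runt domain protein | Quantity: 100 nM of each labeled protein | Schedule: 1 h compound exposure, room temperature | Detection: Fluorescence energy transfer, 422 nm excitation, 530/480 nm emission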
CaV13 ICDI inh: Primary screen for inhibitors of IQ motif and Ca2+-dependent inactivation inhibitor domain binding in CACNA1D, Förster resonance energy transfer in living cells, … | inhibition, % at 12.3 µM | AID 743397 | HEK cells, CFP/YFP FRET ICDI-IQ, plate reader, 10 min; percent FRET-ratio fall versus neutral wells | actives 0.098% (n = 340,000);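 active = mean replicate inhibition of at least 30% and at least 1% of replicates passing that level; inconclusive = only one of the two criteria is met; inactive = neither criterion is met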;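 also: 0% = median of the neutral control wells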
Runt-SMMHC FRET: inhibitors of human RUNX1 Runt domain binding to CBFb-SMMHC | inhibition, % at 20 µM | AID 1434 | actives 0.74% (n = 220,000) | Q01196+Q13951 | Cerulean-Runt/Venus-CBFb-SMMHC FRET ratio 530/480, 1 h;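 active = mean inhibition across duplicate retests at 20 µM reaching about 50%, limit read from the data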;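 also: 0% = DMSO wells and 100% = wells with excess untagged CBFb-SMMHC; inhibitors lower the FRET ratio by blocking Runt binding to CBFb-SMMHC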
RUNX1 CBFb TR: Runt-CBFb binding inhibition; shares compounds with Runt-CBFb FRET; TR-FRET RUNX1 Runt domain-CBFb binding; inhibition, % at 20 µM; actives 20% (n = 480); in the data active = inhibition above about 40%
Hck Nef conf: confirmation of Hck-Nef kinase inhibitors. shares compounds with Hck Nef HTS. Recombinant Hck-YEEI:Nef, Z-Lyte FRET kinase assay. calls only at 10 µM. actives 28% (n = 1,300);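 active = average inhibition of at least 50%, with Z-scores no higher than 3 in both the phospho-tyrosine peptide and fluorescence counterscreens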
* marks the source's active call; other numbers are inactive results.

Results for COCCNC(=O)c1c(N)n(Cc2ccco2)c2nc3ccccc3nc12 ?
RanGTP-Imp inh: 90.5*; Hck Nef HTS: 48.5; Runt-CBFb FRET: 58.4*; CaV13 ICDI inh: -3.5; Runt-SMMHC FRET: 42.1

Results for CC/C(=N\NC(=O)c1ccccc1)c1c(O)n(Cc2ccccc2)c(=O)[nH]c1=O ?
RanGTP-Imp inh: 6.2; Hck Nef HTS: -0.1; Runt-CBFb FRET: -0.5; CaV13 ICDI inh: -3.0; Runt-SMMHC FRET: 2.8

What do the screens show for `Cc1c(C)c2ccc(OCC(=O)N3C[C@H]4C[C@@H](C3)c3cccc(=O)n3C4)c(C)c2oc1=O`?
RanGTP-Imp inh: -3.6

Results for Cc1ccc(Sc2ccc(C=C3C(=O)N(C)C(=O)N(C)C3=O)o2)cc1 ?
RanGTP-Imp inh: inconclusive; Hck Nef HTS: 70.3*; Runt-CBFb FRET: 7.8; CaV13 ICDI inh: 8.6; Runt-SMMHC FRET: -5.8

What do the screens show for `Cc1ccc(N2C(=O)NC(=O)/C(=C/c3ccoc3)C2=O)cc1`?
Hck Nef HTS: 54.6*; Runt-CBFb FRET: -127.3; CaV13 ICDI inh: -1.4; Runt-SMMHC FRET: -18.2

What do the screens show for `CN1CCN(c2c(C#N)c(C(F)(F)F)nn2C)CC1`?
RanGTP-Imp inh: inconclusive; Hck Nef HTS: -20.2; Runt-CBFb FRET: 80.9*; CaV13 ICDI inh: -2.2; Runt-SMMHC FRET: -4.0

What do the screens show for `CCC(C)OC(=O)c1c(N)n(Cc2cccs2)c2nc3ccccc3nc12` (stereo not given)?
RanGTP-Imp inh: 12.5; Hck Nef HTS: 7.3; Runt-CBFb FRET: 53.4*; CaV13 ICDI inh: -8.5; Runt-SMMHC FRET: 94.1*; RUNX1 CBFb TR: 28.6

Results for Nc1c(C(=O)NCCc2ccccc2)c2nc3ccccc3nc2n1CCN1CCOCC1 ?
RanGTP-Imp inh: 78.3*; Hck Nef HTS: 53.3*; Runt-CBFb FRET: 57.9*; Runt-SMMHC FRET: 91.0*; RUNX1 CBFb TR: 23.1; Hck Nef conf: inactive

What do the screens show for `Cc1nc2c(c(=O)[nH]1)C(c1ccc([N+](=O)[O-])cc1)c1c(c3ccccc3oc1=O)O2` (stereo not given)?
RanGTP-Imp inh: 6.1; Hck Nef HTS: 17.9; Runt-CBFb FRET: 1.1; Runt-SMMHC FRET: -0.4

Results for COCc1cc(OC(=O)N(C)C)nc(-c2ccccc2)n1 ?
RanGTP-Imp inh: 2.0; Hck Nef HTS: -14.2; Runt-CBFb FRET: -0.2; CaV13 ICDI inh: -20.5; Runt-SMMHC FRET: -1.8

What do the screens show for `CC(=O)O[C@H]1CCC2C3CCC4=CC(=O)CCC4=C3C=C[C@@]21C` (stereo not given in full)?
RanGTP-Imp inh: 32.5*; CaV13 ICDI inh: -3.8

Results for Cc1ccc(N2C(=O)NC(=O)/C(=C/c3cnn(-c4ccc(C)cc4)c3)C2=O)cc1 ?
RanGTP-Imp inh: 7.0; Hck Nef HTS: 10.2; Runt-CBFb FRET: -2.7; CaV13 ICDI inh: -10.6; Runt-SMMHC FRET: -75.3

How did CC(=O)C1C(=O)NC23CCCCC2C1c1ccccc1O3 (stereo not given) do in these assays?
RanGTP-Imp inh: inconclusive; Hck Nef HTS: 4.6; Runt-CBFb FRET: -1.7; CaV13 ICDI inh: -4.8; Runt-SMMHC FRET: -1.1

What do the screens show for `CC(C)(C)OC(=O)c1c(N)n(Cc2ccco2)c2nc3ccccc3nc12`?
RanGTP-Imp inh: 31.8*; Hck Nef HTS: 36.2; Runt-CBFb FRET: 70.6*; CaV13 ICDI inh: -3.1; Runt-SMMHC FRET: 58.7*

Results for CC(=O)Nc1ccc(S(=O)(=O)NC(CC(=O)N2CCC3(CC2)OCCO3)C(C)C)cc1 (stereo not given) ?
RanGTP-Imp inh: 1.2; Hck Nef HTS: -1.2; Runt-CBFb FRET: 0.5; CaV13 ICDI inh: 0.1; Runt-SMMHC FRET: 0.2

How did C=CCC1C(=O)NC(=S)NC1=O do in these assays?
RanGTP-Imp inh: -0.4; Hck Nef HTS: 22.4; Runt-CBFb FRET: 8.3; CaV13 ICDI inh: -4.6; Runt-SMMHC FRET: 13.1

Results for CC12CC(c3ccccc3O1)C(C(=O)OCc1ccccc1)C(=O)N2 (stereo not given) ?
RanGTP-Imp inh: 3.9; Hck Nef HTS: 8.3; Runt-CBFb FRET: -0.6; CaV13 ICDI inh: 98.9*; Runt-SMMHC FRET: 2.5

Results for CN1C(=O)C(=Cc2ccc(-c3cccc(Cl)c3)o2)C(=O)N(C)C1=O ?
RanGTP-Imp inh: 2.5; Hck Nef HTS: 25.6; Runt-CBFb FRET: 2.7; Runt-SMMHC FRET: -2.3

What do the screens show for `COCCCNC(=O)c1c(NC(=O)c2ccccc2Cl)n(Cc2ccccc2)c2nc3ccccc3nc12`?
RanGTP-Imp inh: 71.4*; Hck Nef HTS: 6.4; Runt-CBFb FRET: 21.8; CaV13 ICDI inh: -3.0; Runt-SMMHC FRET: 63.3*

How did C=CCNC(=O)c1c(N)n(Cc2ccco2)c2nc3ccccc3nc12 do in these assays?
RanGTP-Imp inh: 77.1*; Hck Nef HTS: 35.6; Runt-CBFb FRET: 75.8*; CaV13 ICDI inh: -2.3; Runt-SMMHC FRET: 42.1

What do the screens show for `Cc1ccc(OC(F)F)c(N2C(=O)C3C4CCC(O4)C3C2=O)c1` (stereo not given)?
CaV13 ICDI inh: -15.8

What do the screens show for `O=C1Nc2ccccc2Oc2ccccc21`?
CaV13 ICDI inh: -20.3

How did Cc1cc(Cl)nc(N)n1 do in these assays?
RanGTP-Imp inh: -10.8; Hck Nef HTS: -74.7; Runt-CBFb FRET: -1.9; CaV13 ICDI inh: -3.0; Runt-SMMHC FRET: -6.3

How did COCCCn1c(N)c(C(=O)NCc2ccco2)c2nc3ccccc3nc21 do in these assays?
RanGTP-Imp inh: 57.7*; Hck Nef HTS: 43.1; Runt-CBFb FRET: 59.6*; CaV13 ICDI inh: -0.4; Runt-SMMHC FRET: 81.2*; RUNX1 CBFb TR: 33.7

How did Cc1ccc(S(=O)(=O)NC(CC(=O)N2CCC3(CC2)OCCO3)c2ccco2)cc1 (stereo not given) do in these assays?
RanGTP-Imp inh: 20.5*; Hck Nef HTS: 2.7; Runt-CBFb FRET: 0.1; CaV13 ICDI inh: -3.4; Runt-SMMHC FRET: 1.2

Results for Nc1c(C(=O)OCc2ccccc2)c2nc3ccccc3nc2n1Cc1cccs1 ?
RanGTP-Imp inh: -0.5; Hck Nef HTS: 4.7; Runt-CBFb FRET: 3.9; CaV13 ICDI inh: -5.1; Runt-SMMHC FRET: 18.5

What do the screens show for `O=c1ccc2cc(O[C@@H]3O[C@@H](CO)[C@H](O)[C@@H](O)[C@@H]3O)c(O)cc2o1`?
RanGTP-Imp inh: 101.7*; CaV13 ICDI inh: 13.2

What do the screens show for `Cc1ccc2c(c1)c(=O)c1c3n2CCN(CC2CO2)C3CC1` (stereo not given)?
RanGTP-Imp inh: 29.4*; Hck Nef HTS: 6.4; Runt-CBFb FRET: 4.5; CaV13 ICDI inh: -4.9; Runt-SMMHC FRET: 10.9

Source: PubChem (several laboratories)
